This is an account of results in ChEMBL document CHEMBL1155493, “Synthesis of new cis-fused tetrahydrochromeno[4,3-b]quinolines and their antiproliferative activity studies against MDA-MB-231 and MCF-7 breast cancer cell lines” (Bioorg Med Chem Lett, 2010).

One test relates to MDA-MB-231. As to the kind of experiment: Antiproliferative activity against human MDA-MB-231 cells by MTT assay. It is filed as functional, cell-based. The essentials: (§1)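 MTT read-out following an earlier published protocol; IC50 values reported, with tamoxifen as the reference compound.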
A general note: Formazan colour is commonly taken as a measure of viable cells.

Another test deals with MCF7. As to the kind of experiment: Antiproliferative activity against human MCF7 cells by MTT assay. It is filed as functional, cell-based. The method in brief:
as §1

One may read the IC50 as the midpoint of a concentration-inhibition curve. Turning to `Cc1coc2c3c(ccc2c1=O)OC[C@H]1[C@@H]3Nc2cc3ccccc3cc2C1(C)C`, the IC50 with MDA-MB-231 was 9.4 µM; in the test on MCF7, 9 µM.
Consider `Cc1oc2c3c(ccc2c(=O)c1-c1ccccc1)OC[C@H]1[C@@H]3Nc2ccccc2C1(C)C`, for which the IC50 with MDA-MB-231 and in the test with MCF7 was above 100 µM each time.
As to `COc1ccc2c(c1)C(C)(C)[C@H]1COc3ccc4c(=O)c(C)c(C)oc4c3[C@H]1N2`, the IC50 in the test on MDA-MB-231 and in the test on MCF7 was above 100 µM throughout.
Take `Cc1ccc2c(c1)C(C)(C)[C@H]1COc3ccc4c(=O)c(C)c(C)oc4c3[C@H]1N2`: the IC50 is above 100 µM with MDA-MB-231 and 94.3 µM with MCF7.
In the case of `Cc1ccc2c(c1)C(C)(C)[C@H]1COc3ccc4c(=O)c(-c5ccccc5)c(C)oc4c3[C@H]1N2`, the IC50 in the test on MDA-MB-231 is above 100 µM; in the test on MCF7 it was 10 µM.
As for `Cc1ccc2c(c1)C(C)(C)[C@H]1COc3ccc4c(=O)c(C)coc4c3[C@H]1N2`, the IC50 in the test on MDA-MB-231 was above 100 µM; with MCF7, 10.2 µM.
With `CC/C(=C(\c1ccccc1)c1ccc(OCCN(C)C)cc1)c1ccccc1` [TAMOXIFEN], the IC50 with MDA-MB-231 worked out at 0.66 µM; in the test with MCF7 it was 1 µM.
On to `Cc1oc2c3c(ccc2c(=O)c1C)OC[C@H]1[C@@H]3Nc2ccccc2C1(C)C`, for which the IC50 in the test with MDA-MB-231 and in the test with MCF7 was above 100 µM each time.
In the case of `Cc1oc2c3c(ccc2c(=O)c1C)OC[C@H]1[C@@H]3Nc2cc3ccccc3cc2C1(C)C`, the IC50 in the test with MDA-MB-231 and with MCF7 was above 100 µM each time.
In the case of `Cc1coc2c3c(ccc2c1=O)OC[C@H]1[C@@H]3Nc2ccccc2C1(C)C`, the values for the IC50 in the test with MDA-MB-231 and in the test with MCF7 were 93.8 µM and 9.6 µM, respectively.
